From publication PMC3053384 (Pediatric blood & cancer, 2010)
Where two headings read alike, the source gives them in different places. Marks after values point to notes of the source that are not given here.

Tests used:
[1] = test system: Ewing sarcoma, Wilms tumor, glioblastoma, rhabdoid tumor and acute lymphoblastic leukemia xenografts; settings: cited from earlier work
[2] = Pediatric phase 1 trial: plasma pharmacokinetics after first dose; set-up: species or system human; settings: in vivo
[3] = cited from earlier work
[4] = test system: adult tumors (breast, ovarian and other cancers); settings: 18 mg/m^2 once every 21 days; cited from earlier work
[5] = test system: recurrent or refractory solid tumors; experiment: Pediatric phase 1 trial: tumor response; format: in vivo, human
Procedure, shortened: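 Children with recurrent or refractory solid tumors received the test compound as a 1-hour IV infusion on days 1, 8 and 15 of each 28-day course, at 5, 7, 9 or 12 mg/m2/dose. The compound was diluted in 5% dextrose in water to a final ≤ 150 μg/mL. Patients with haematologic DLT continued at the next lower dose level. Radiographic response was assessed by NCI RECIST.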

[6] = molecular target: kinesin spindle protein (KSP/HsEg5); settings: read-out: binding constant, Ki; cited from earlier work
[7] = Pediatric phase 1 trial: toxicity, DLT and MTD; format: in vivo, human; settings: for No. of patients with DLT: first course; for No. of courses with Grade 3 Anemia / No. of courses with Grade 3 Lymphopenia / No. of courses with Grade 3 Neutropenia / No. of courses with Grade 3 Thrombocytopenia / No. of courses with Grade 4 Anemia / No. of courses with Grade 4 Lymphopenia / No. of courses with Grade 4 Thrombocytopenia / No. of courses with Grade 4 Neutropenia: independent of frequency or attribution; for No. of courses with Grade 4 Neutropenia: dose-limiting
[8] = 12 mg/m^2 dose level, of 6 evaluable
[9] = Course 1 (19 courses), non-dose-limiting, related to protocol therapy
[10] = Courses 2-7 (15 courses), non-dose-limiting, related to protocol therapy

Cc1ccc(C(=O)N(CCCN)[C@@H](c2nc3cc(Cl)ccc3c(=O)n2Cc2ccccc2)C(C)C)cc1 [ispinesib, Ispinesib]
in vivo anti-tumor activity [1]: high level of in vivo anti-tumor activity | dose dependence of terminal t1/2 ([2]; human): independent of dose | volume of distribution at steady state (Vss), median ([2]; human): 84 L/m^2 | volume of distribution at steady state (Vss), range ([2]; human): 23-193 L/m^2 | Clearance ([2]; human, 5 mg/m2): 5.3 L/hr/m^2 | Cmax ([2]; human, 5 mg/m2, Cmax): 145 ng/mL | half-life ([2]; human, 5 mg/m2, t1/2): 9 h | half-life ([2]; human, 7 mg/m2, t1/2): 14 h | Clearance ([2]; human, 12 mg/m2): 13.5 L/hr/m^2 | Vss ([2]; human, 12 mg/m2): 193 L/m^2 | Cmax ([2]; human, 12 mg/m2, Cmax): 149 ng/mL | half-life ([2]; human, 12 mg/m2, t1/2): 13 h | Cmax ([2]; human, iv, 5 mg/m2, Cmax): 86 ng/mL | half-life ([2]; human, iv, 5 mg/m2, t1/2): 44 h | Cmax ([2]; human, iv, 7 mg/m2, Cmax): 244 ng/mL | half-life ([2]; human, iv, 7 mg/m2, t1/2): 32 h | Cmax ([2]; human, iv, 12 mg/m2, Cmax): 204 ng/mL | half-life ([2]; human, iv, 12 mg/m2, t1/2): 8 h | half-life ([2]; human, terminal elimination half-life (t1/2), median): 16 h | half-life ([2]; human, terminal elimination half-life (t1/2), range): 8 to 44 h | Clearance ([2]; 5 mg/m2): 3.0 L/hr/m^2 | Clearance ([2]; 7 mg/m2): 1.2 L/hr/m^2 | Vss ([2]; 7 mg/m2): 51 L/m^2 | Clearance ([2]; 12 mg/m2): 7.1 L/hr/m^2 | Vss ([2]; 12 mg/m2): 83 L/m^2 | maximum tolerated dose (MTD) ([3]; adult patients with breast cancer, day 1 and day 15 every 28 days): 12 mg/m^2 | maximum tolerated dose (MTD) ([3]; adult patients with solid tumors, day 1, 2 and 3 every 21 days): 6 mg/m^2 | maximum tolerated dose (MTD) ([3]; adult patients with solid tumors, weekly x 3 every 28 days): 7 mg/m^2/dose | maximum tolerated dose (MTD) ([3]; adults with acute leukemia, days 1, 2 and 3 every 21 days): 10 mg/m^2/dose | recommended adult phase II dose ([3]; adults, weekly x 3 every 28 days): 7 mg/m^2/dose | activity in other adult tumor indications [4]: No significant activity | complete courses of therapy with stable disease ([5]; 7 mg/m^2 dose level, ependymoblastoma): 7 courses | complete courses of therapy with stable disease ([5]; 9 mg/m^2 dose level, alveolar soft part sarcoma): 5 courses | complete courses of therapy with stable disease ([5]; 12 mg/m^2 dose level, anaplastic astrocytoma): 4 courses | objective tumor responses ([5]; 24 pediatric patients evaluable for response): no objective tumor responses | Ki [6]: 0.6 nM | No. of patients with DLT ([7]; 5 mg/m^2/dose, 3 evaluable patients): 0 | No. of patients with DLT ([7]; 9 mg/m^2/dose, 6 evaluable patients): 1 | No. of patients with DLT ([7]; 12 mg/m^2/dose, 6 evaluable patients): 3 | patients with dose-limiting hyperbilirubinemia (grade 3) [7, 8]: 1/6 | patients with dose-limiting neutropenia (grade 4) [7, 8]: 2/6 | pediatric MTD higher than recommended adult phase II dose ([7]; 9 vs 7 mg/m^2/dose): ~30% | No. of courses with Grade 3 Anemia ([7]; Course 1 (19 courses)): 1 | No. of courses with Grade 3 Lymphopenia ([7]; Course 1 (19 courses)): 2 | No. of courses with Grade 3 Neutropenia ([7]; Course 1 (19 courses)): 5 | No. of courses with Grade 3 Thrombocytopenia ([7]; Course 1 (19 courses)): 1 | No. of courses with Grade 4 Anemia ([7]; Course 1 (19 courses)): 0 | No. of courses with Grade 4 Lymphopenia ([7]; Course 1 (19 courses)): 1 | No. of courses with Grade 4 Thrombocytopenia ([7]; Course 1 (19 courses)): 0 | No. of courses with Grade 4 Neutropenia ([7]; Course 1 (19 courses)): 3 ^* | No. of courses with ALT toxicity, Grade 3 [7, 9]: 1 | No. of courses with ALT toxicity, Grades 1 and 2 [7, 9]: 3 | No. of courses with AST toxicity, Grade 3 [7, 9]: 1 | No. of courses with AST toxicity, Grades 1 and 2 [7, 9]: 2 | No. of courses with Alkaline phosphatase toxicity, Grade 3 [7, 9]: 0 | No. of courses with Alkaline phosphatase toxicity, Grades 1 and 2 [7, 9]: 2 | No. of courses with Constipation, Grade 3 [7, 9]: 0 | No. of courses with Constipation, Grades 1 and 2 [7, 9]: 2 | No. of courses with Diarrhea, Grade 3 [7, 9]: 0 | No. of courses with Diarrhea, Grades 1 and 2 [7, 9]: 2 | No. of courses with Electrolyte abnormality, Grade 3 [7, 9]: 0 | No. of courses with Electrolyte abnormality, Grades 1 and 2 [7, 9]: 4 | No. of courses with Fatigue, Grade 3 [7, 9]: 0 | No. of courses with Fatigue, Grades 1 and 2 [7, 9]: 3 | No. of courses with Hyperbilirubinemia, Grade 3 [7, 9]: 1 | No. of courses with Hyperbilirubinemia, Grades 1 and 2 [7, 9]: 1 | No. of courses with Hypoalbuminemia, Grade 3 [7, 9]: 0 | No. of courses with Hypoalbuminemia, Grades 1 and 2 [7, 9]: 3 | No. of courses with Nausea, Grade 3 [7, 9]: 0 | No. of courses with Nausea, Grades 1 and 2 [7, 9]: 4 | No. of courses with Vomiting, Grade 3 [7, 9]: 0 | No. of courses with Vomiting, Grades 1 and 2 [7, 9]: 3 | No. of courses with Grade 3 Anemia ([7]; Courses 2-7 (15 courses)): 0 | No. of courses with Grade 3 Lymphopenia ([7]; Courses 2-7 (15 courses)): 2 | No. of courses with Grade 3 Neutropenia ([7]; Courses 2-7 (15 courses)): 1 | No. of courses with Grade 3 Thrombocytopenia ([7]; Courses 2-7 (15 courses)): 0 | No. of courses with Grade 4 Anemia ([7]; Courses 2-7 (15 courses)): 0 | No. of courses with Grade 4 Lymphopenia ([7]; Courses 2-7 (15 courses)): 0 | No. of courses with Grade 4 Thrombocytopenia ([7]; Courses 2-7 (15 courses)): 0 | No. of courses with Grade 4 Neutropenia ([7]; Courses 2-7 (15 courses)): 1 ^* | No. of courses with ALT toxicity, Grades 1 and 2 [7, 10]: 0 | No. of courses with AST toxicity, Grades 1 and 2 [7, 10]: 0 | No. of courses with Alkaline phosphatase toxicity, Grades 1 and 2 [7, 10]: 0 | No. of courses with Constipation, Grades 1 and 2 [7, 10]: 0 | No. of courses with Diarrhea, Grades 1 and 2 [7, 10]: 0 | No. of courses with Electrolyte abnormality, Grades 1 and 2 [7, 10]: 0 | No. of courses with Fatigue, Grades 1 and 2 [7, 10]: 1 | No. of courses with Hyperbilirubinemia, Grades 1 and 2 [7, 10]: 0 | No. of courses with Hypoalbuminemia, Grades 1 and 2 [7, 10]: 0 | No. of courses with Nausea, Grades 1 and 2 [7, 10]: 1 | No. of courses with Vomiting, Grades 1 and 2 [7, 10]: 1 | maximum tolerated dose (MTD) and recommended phase II dose ([7]; children with solid tumors, 1-hour iv infusion weekly x 3 every 28 days): 9 mg/m^2/dose | primary dose-limiting adverse events ([7]; pediatric patients): neutropenia and hepatotoxicity | reversibility of neutropenia ([7]; pediatric patients): rapidly reversible | tolerability ([7]; pediatric patients, 9 mg/m^2/dose weekly x 3 every 28 days): well tolerated | tolerability ([7]; pediatric patients, 5-12 mg/m^2/dose weekly x 3 every 28 days): generally well tolerated
